The values below come from ChEMBL document CHEMBL4261508, “Pyrazolo[3,4-d]pyrimidines as sigma-1 receptor ligands for the treatment of pain. Part 2: Introduction of cyclic substituents in position 4” (Medchemcomm, 2017).

Data set [1] concerns HepG2. The data set is described as follows: Cytotoxicity against human HepG2 cells up to 100 uM by neutral red uptake assay. It counts as cell-based. In a few lines:
(§1)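 HepG2 cells exposed to compound up to 100 μM. Cytotoxicity read by MTT and by Neutral Red uptake.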

The target in another data set is CYP2C19 (Homo sapiens, UniProt P33261). The data set is described as follows: Inhibition of recombinant human CYP2C19 at 1 uM relative to control. The format is ADME.
Sequence of CYP2C19 (P33261 whole entry): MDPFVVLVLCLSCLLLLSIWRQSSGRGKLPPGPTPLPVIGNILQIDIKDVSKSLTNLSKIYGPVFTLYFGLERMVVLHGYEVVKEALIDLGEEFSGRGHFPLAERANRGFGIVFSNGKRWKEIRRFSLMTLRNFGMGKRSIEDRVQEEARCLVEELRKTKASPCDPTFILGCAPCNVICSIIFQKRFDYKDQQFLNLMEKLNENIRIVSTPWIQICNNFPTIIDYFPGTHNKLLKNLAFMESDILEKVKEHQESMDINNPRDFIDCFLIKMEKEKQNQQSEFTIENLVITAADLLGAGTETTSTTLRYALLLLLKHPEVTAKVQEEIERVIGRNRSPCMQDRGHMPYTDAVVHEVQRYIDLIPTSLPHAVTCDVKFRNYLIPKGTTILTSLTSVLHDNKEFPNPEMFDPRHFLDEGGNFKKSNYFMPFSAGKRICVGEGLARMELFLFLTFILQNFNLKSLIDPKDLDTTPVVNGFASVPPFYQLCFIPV
A further data set addresses T1, CYP1A2 (Homo sapiens, UniProt P05177).
T1 sequence (P05177 whole entry): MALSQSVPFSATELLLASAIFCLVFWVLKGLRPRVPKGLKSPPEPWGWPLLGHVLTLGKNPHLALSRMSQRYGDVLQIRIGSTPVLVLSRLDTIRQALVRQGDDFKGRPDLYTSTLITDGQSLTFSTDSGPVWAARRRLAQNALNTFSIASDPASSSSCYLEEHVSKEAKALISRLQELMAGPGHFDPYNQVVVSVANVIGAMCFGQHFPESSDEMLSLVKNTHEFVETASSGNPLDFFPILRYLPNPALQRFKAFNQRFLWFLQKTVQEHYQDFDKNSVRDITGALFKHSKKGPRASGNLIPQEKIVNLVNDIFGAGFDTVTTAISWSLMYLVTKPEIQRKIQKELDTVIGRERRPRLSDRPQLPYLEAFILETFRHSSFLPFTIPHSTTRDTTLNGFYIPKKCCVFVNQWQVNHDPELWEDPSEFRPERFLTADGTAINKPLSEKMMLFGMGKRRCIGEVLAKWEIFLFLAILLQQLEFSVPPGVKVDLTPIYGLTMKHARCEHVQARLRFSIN
Description: Inhibition of recombinant human CYP1A2 at 1 uM relative to control. It counts as ADME.

The subject of data set [2] is Mus musculus. Description: Antinociceptive activity in partial sciatic nerve ligation CD-1 mouse model of neuropathic pain assessed as reduction in mechanical hypersensitivity at 80 mg/kg, po administered 8 days post partial sciatic nerve injury measured after 30 mins by von frey filament assay relative to control. Also on record: scale not given: the % may be the effect or the level left. The format is functional. The method in brief: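 Mice with partial sciatic nerve ligation, drug given orally at 80 mg/kg. Pressure threshold (g) for paw withdrawal to von Frey filament was measured after dosing. It was compared with vehicle response 8 days post-surgery and with pre-ligation baseline to give % reduction of hypersensitivity.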

The nature of data set [3]: Displacement of [3H]-DTG from sigma2 receptor in guinea pig brain membranes after 120 mins in presence of sigma1 […] (+)-SKF10047 by microbeta scintillation counting method. The format is cell membranes, Cavia porcellus, Membrane.
Data set [4] deals with Mus musculus. The data set is described as follows: Analgesic activity in formalin-induced nociception CD-1 mouse model assessed as reduction in time spent in licking or biting formalin injected hind paw at 40 mg/kg, ip pretreated for 30 mins followed by formalin stimulation measured after 15 to 30 mins relative to control. It counts as functional. On the set-up: scale not given: the % may be the effect or the level left. The method in brief: (§2)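 Mice received drug i.p. (40 mg/kg) or p.o. (80 mg/kg), and formalin was injected intraplantar. Paw licking-biting time in phase II (delayed phase) was scored. Result is % antinociception in treated animals vs vehicle.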

The target of the next data set is CYP2D6 (Homo sapiens, UniProt P10635). Description: Inhibition of recombinant human CYP2D6 at 1 uM relative to control. It counts as ADME.
Sequence of CYP2D6 (P10635 whole entry): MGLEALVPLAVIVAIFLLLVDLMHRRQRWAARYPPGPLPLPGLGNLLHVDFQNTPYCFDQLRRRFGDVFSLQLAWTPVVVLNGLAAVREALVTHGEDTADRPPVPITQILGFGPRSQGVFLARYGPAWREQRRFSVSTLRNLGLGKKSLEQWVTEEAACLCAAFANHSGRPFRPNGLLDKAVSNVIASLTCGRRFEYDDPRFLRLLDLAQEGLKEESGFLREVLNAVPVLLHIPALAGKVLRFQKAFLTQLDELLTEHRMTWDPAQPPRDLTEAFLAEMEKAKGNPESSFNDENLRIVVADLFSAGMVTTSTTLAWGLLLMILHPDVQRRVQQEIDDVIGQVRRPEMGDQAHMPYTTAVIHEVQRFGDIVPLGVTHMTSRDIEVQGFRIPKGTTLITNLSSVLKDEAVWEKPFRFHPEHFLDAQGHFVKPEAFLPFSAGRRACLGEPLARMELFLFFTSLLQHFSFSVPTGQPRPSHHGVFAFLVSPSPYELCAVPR
Data set [5] is described as follows: Stability of the compound assessed as drug degradation at pH 7.4. The settings on record: buffer. The format is physicochemical. The method in brief: (§3)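 Chemical stability measured by LC/MS. A 10 mM DMSO stock of compound was diluted into phosphate buffer pH 7.4 or 0.01 M HCl pH 2.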
The target in the next data set is CYP3A4 (Homo sapiens, UniProt P08684). Description: Inhibition of recombinant human CYP3A4 at 1 uM relative to control. It counts as ADME.
Sequence of CYP3A4 (P08684 whole entry): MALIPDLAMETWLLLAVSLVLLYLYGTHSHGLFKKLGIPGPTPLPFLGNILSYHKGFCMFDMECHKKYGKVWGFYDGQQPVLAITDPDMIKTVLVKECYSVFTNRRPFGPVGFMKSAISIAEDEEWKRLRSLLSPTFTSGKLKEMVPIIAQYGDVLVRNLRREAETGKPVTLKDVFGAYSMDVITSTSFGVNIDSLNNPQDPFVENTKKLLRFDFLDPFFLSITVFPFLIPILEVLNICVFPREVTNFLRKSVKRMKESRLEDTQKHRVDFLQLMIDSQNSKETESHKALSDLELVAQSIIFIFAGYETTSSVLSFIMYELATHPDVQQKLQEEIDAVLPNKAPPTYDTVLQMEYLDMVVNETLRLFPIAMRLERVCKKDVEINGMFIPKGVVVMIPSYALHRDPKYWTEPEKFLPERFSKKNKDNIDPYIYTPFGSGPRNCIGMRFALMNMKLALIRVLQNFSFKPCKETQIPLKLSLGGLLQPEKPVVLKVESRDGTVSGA
Data set [6] in a line: Intrinsic clearance in human liver microsomes assessed as per mg protein at 1 uM after 1 hr in presence of NADPH-generating system by UPLC-MS/MS analysis. It counts as ADME, microsome. Particulars: read-out: CLH.
The nature of data set [7]: Stability of the compound assessed as drug degradation at pH 2. Particulars: buffer. It counts as physicochemical. The method in brief: as §3
Data set [8] is described as follows: Apparent permeability in human Caco2 cells. The settings on record: Caco-2. It counts as ADME, cell-based.
Data set [9] has as its system HepG2. The data set is described as follows: Cytotoxicity against human HepG2 cells up to 100 uM by MTT assay. The format is cell-based. In a few lines:
as §1

Data set [10] in a line: Thermodynamic solubility of the compound in pH 2 phosphate buffer. It counts as physicochemical. The settings on record: read-out: Therm_solubility.
For data set [11], the system named is Mus musculus. Description: Antinociceptive activity in capsaicin-induced nociception pain CD-1 mouse model assessed as increase in paw withdrawal latency at 80 mg/kg, po pretreated for 30 mins followed by capsaicin challenge measured after 15 mins by von frey filament assay relative to control. It counts as functional. The method in brief: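 Capsaicin test in mice, drug given orally at 80 mg/kg. Mechanical hypersensitivity was read as paw withdrawal latency to upward pressure by von Frey filament. Result is % reduction in drug-treated vs vehicle animals.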

A short description of data set [12]: Thermodynamic solubility of the compound in pH 7.4 phosphate buffer. It counts as physicochemical. The settings on record: read-out: Therm_solubility.
Data set [13] deals with Mus musculus. The data set is described as follows: Analgesic activity in formalin-induced nociception CD-1 mouse model assessed as reduction in time spent in licking or biting formalin injected hind paw at 40 mg/kg, ip pretreated for 30 mins followed by formalin stimulation measured up to 5 mins. It counts as functional, organism-based.
For data set [14], the system named is Mus musculus. The data set is described as follows: Analgesic activity in formalin-induced nociception CD-1 mouse model assessed as reduction in time spent in licking or biting formalin injected hind paw at 80 mg/kg, po pretreated for 30 mins followed by formalin stimulation measured up to 5 mins. The format is functional, organism-based.
The subject of data set [15] is Mus musculus. The data set is described as follows: Analgesic activity in formalin-induced nociception CD-1 mouse model assessed as reduction in time spent in licking or biting formalin injected hind paw at 80 mg/kg, po pretreated for 30 mins followed by formalin stimulation measured after 15 to 30 mins relative to control. It counts as functional. Also on record: scale not given: the % may be the effect or the level left. In a few lines:
as §2

The target of a further data set is CYP2C9 (Homo sapiens, UniProt P11712). The data set is described as follows: Inhibition of recombinant human CYP2C9 at 1 uM relative to control. It counts as ADME.
Sequence of CYP2C9 (P11712 whole entry): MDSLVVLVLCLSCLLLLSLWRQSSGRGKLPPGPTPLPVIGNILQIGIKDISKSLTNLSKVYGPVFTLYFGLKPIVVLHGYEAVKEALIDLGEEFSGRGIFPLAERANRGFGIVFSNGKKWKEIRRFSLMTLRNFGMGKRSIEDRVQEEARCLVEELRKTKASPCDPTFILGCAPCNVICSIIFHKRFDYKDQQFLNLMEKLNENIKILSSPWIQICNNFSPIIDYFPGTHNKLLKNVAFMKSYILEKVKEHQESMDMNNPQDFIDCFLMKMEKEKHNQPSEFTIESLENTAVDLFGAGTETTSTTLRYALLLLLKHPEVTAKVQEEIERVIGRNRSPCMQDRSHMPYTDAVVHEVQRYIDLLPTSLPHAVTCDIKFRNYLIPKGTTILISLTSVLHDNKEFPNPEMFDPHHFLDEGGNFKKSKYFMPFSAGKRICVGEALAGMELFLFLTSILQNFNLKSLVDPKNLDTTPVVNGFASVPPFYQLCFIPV
A further data set relates to Salmonella typhimurium. Description: Genotoxicity in Salmonella typhimurium TA1535 harboring pSK1002 by […]. The format is toxicity, organism-based. The settings on record: salmonella enterica subsp. enterica serovar typhimurium.

In brackets after ≈: the same amount, converted by molar mass. Activity calls are given as the source filed them. Some results are limits rather than exact numbers.

For the compound `Cn1nccc1-c1ncnc2c1cnn2CCN1CCCCC1`, the Activity result in the data set with HepG2 [1] is on record as “Non-Toxic”; with Mus musculus [2], 46%; in the data set on Mus musculus [4], 67%; in the data set with HepG2 [9] it was “Non-Toxic”; in the data set with Mus musculus [11], 43%; with Mus musculus [15] it was 54%. The Activity result in the data set with Salmonella typhimurium is “Non-Toxic”. The inhibition at 1 µM at CYP2C19, on CYP1A2, on CYP2D6, at CYP3A4 and on CYP2C9 was < 50% each time. In data set [3], the Ki is > 1000 nM. For the same compound, the Stability result in [5] and in data set [7] was “Stable” each time. For the same compound, the microsomal CLint at 1 µM in data set [6] is 2.4 µL/min/mg. The Papp in data set [8] stood at 40.7 ×10⁻⁶ cm/s. Besides, the solubility thermodynamic in [10] was 2400 µg/mL (≈ 7.71 mM); in data set [12], 1500 µg/mL (≈ 4.82 mM). The outcome in the data set with Mus musculus [13] and with Mus musculus [14] was Active.
